Measurements reported in ChEMBL document CHEMBL3414514, “Synthesis and pharmacological evaluation of novel bisindole derivatives bearing oximes moiety: identification of novel proapoptotic agents” (Eur J Med Chem, 2015).
pIC50: −log10 of the molar value. Active and inactive are the calls of the source. No cut-off for these calls is given here.

Experiments:
T-24 [1] = assay: Induction of apoptosis in human T24 cells assessed as necrotic cells at 5 to 20 uM after 24 hrs by AO/EB staining-based fluorescence microscopic analysis; assay type: functional, cell-based
In short: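 T24 cells seeded at 5 × 10^4 cells/mL on cover slips. Medium was replaced with fresh medium containing 10% FBS and compound at 5, 10 or 20 µM for 24 h. Cover slips were inverted onto AO/EB stain and viewed by fluorescence microscopy. Live cells score uniform green, early apoptotic green-yellow, late apoptotic orange, and necrotic orange without condensed chromatin. Untreated cells served as control.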

T-24 [2] = assay: Induction of apoptosis in human T24 cells assessed as increase in Bax protein expression after 6 to 24 hrs by Western blotting analysis; assay type: functional, cell-based
[3] = Cell cycle arrest in human T24 cells assessed as accumulation at S phase at 20 uM after 48 hrs by Rnase A/propidium iodide staining-based flow cytometry (reference value: 62%); assay type: functional; conditions: T-24
In short: (§1)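 T24 cells exposed to […] for 48 h, washed with ice-cold PBS, then fixed and permeabilized overnight in ice-cold 70% ethanol. RNase A (100 mg/mL) treatment at 37 C for 30 min, then PI staining (1 mg/mL) in the dark at 4 C for 30 min. Flow cytometry gave the percentage of cells in G1, S and G2 phase.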

T-24 [4] = assay: Induction of apoptosis in human T24 cells assessed as reduction in Bcl2 protein expression after 6 to 24 hrs by Western blotting analysis; assay type: functional, cell-based
In short: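 T24 cells exposed at 20 µM for 6, 12 and 24 h, then lysed in ice-cold RIPA with protease and phosphatase inhibitors. Protein was quantified by Bradford, and 30 µg per lane was run on 12% SDS-PAGE and transferred to PVDF. Membranes were blocked 2 h, probed with primary antibody at 4 °C overnight, then HRP secondary (1:2000) for 1 h, with chemiluminescent detection.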

T-24 [5] = assay: Induction of apoptosis in human T24 cells assessed as late apoptotic cells at 10 uM after 24 hrs by annexin-V-FITC/propidium iodide staining-based flow cytometry (reference value: 2.08%); assay type: functional
[6] = Cell cycle arrest in human T24 cells assessed as accumulation at S phase at 5 uM after 48 hrs by Rnase A/propidium iodide staining-based flow cytometry (reference value: 62%); assay type: functional; conditions: T-24; in short: as §1
T-24 [7] = assay: Induction of apoptosis in human T24 cells assessed as reduction in cellular volume after 24 hrs by Hoechst 33258 staining-based fluorescence microscopic analysis relative to control; assay type: functional, cell-based
In short: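 T24 cells on cover slips exposed 24 h at 5, 10 and 20 µM, with untreated cells as control. Fixed in 4% paraformaldehyde for 10 min, washed with PBS and stained with Hoechst 33258 for 5 min. Nuclei were viewed by fluorescence microscopy at 350 nm excitation and 460 nm emission.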

HepG2 = assay: Cytotoxicity against human HepG2 cells after 2 days by MTT assay; assay type: functional, cell-based; conditions: HepG2, 48 h
In short: (§2)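 Cells grown in medium with 10% heat-inactivated FBS at 37 C under 5% CO2. Compounds dissolved in medium with 1% DMSO; controls received 1% DMSO. After 2 days, MTT (10 mg/mL) added for 4 h, formazan dissolved in DMSO and absorbance read at 570/630 nm. Survival taken relative to negative control; IC50 by Bliss method (n = 5), at least three independent experiments.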

T-24 [8] = assay: Induction of apoptosis in human T24 cells assessed as early apoptotic cells at 10 uM after 24 hrs by annexin-V-FITC/propidium iodide staining-based flow cytometry (reference value: 2.74%); assay type: functional
T-24 [9] = assay: Induction of apoptosis in human T24 cells assessed as increase in caspase-9 protein expression at 20 uM after 6 to 24 hrs by Western blotting analysis; assay type: functional, cell-based
T-24 [10] = assay: Induction of apoptosis in human T24 cells assessed as early apoptotic cells at 20 uM after 24 hrs by annexin-V-FITC/propidium iodide staining-based flow cytometry (reference value: 2.74%); assay type: functional
[11] = Cell cycle arrest in human T24 cells assessed as increase in p16 level after 24 hrs by Western blotting analysis; assay type: functional, cell-based; conditions: T-24
In short: (§3)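 T24 cells treated at […] for 24 h and lysed in ice-cold RIPA buffer with protease inhibitors and NaF. Protein measured by Bradford; 30 micrograms per lane run on 12% SDS-PAGE and transferred to PVDF. Blocked 2 h at room temperature, primary antibody overnight at 4 C, HRP secondary (1:2000) 1 h, chemiluminescence detection.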

T-24 [12] = assay: Induction of apoptosis in human T24 cells assessed as increase in intracellular ROS level at 5 to 20 uM after 24 hrs by DCFH/DA staining-based fluorescence microscopic analysis; assay type: functional, cell-based
[13] = Cell cycle arrest in human T24 cells assessed as accumulation at G2 phase at 5 uM after 48 hrs by Rnase A/propidium iodide staining-based flow cytometry (reference value: 3.58%); assay type: functional; conditions: T-24; in short: as §1
T-24 [14] = assay: Induction of apoptosis in human T24 cells assessed as increase in caspase-7 protein expression at 20 uM after 6 to 24 hrs by Western blotting analysis; assay type: functional, cell-based
T-24 [15] = assay: Induction of apoptosis in human T24 cells assessed as late apoptotic cells at 5 uM after 24 hrs by annexin-V-FITC/propidium iodide staining-based flow cytometry (reference value: 2.08%); assay type: functional
[16] = Cytotoxicity against human T24 cells after 2 days by MTT assay; assay type: functional, cell-based; conditions: T-24, 48 h; in short: as §2
[17] = Cell cycle arrest in human T24 cells assessed as reduction in CDK4 level after 24 hrs by Western blotting analysis; assay type: functional, cell-based; conditions: T-24; in short: as §3
T-24 [18] = assay: Induction of apoptosis in human T24 cells assessed as loss of mitochondrial membrane potential at 5 to 20 uM after 24 hrs by JC-1 staining-based fluorescence microscopic analysis relative to control; assay type: functional, cell-based
In short: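 T24 cells exposed 24 h at 5, 10 and 20 µM, then given an equal volume of JC-1 staining solution at 37 °C for 20 min and rinsed twice with PBS. Monomer (green, 515–545 nm) and aggregate (red, 570–600 nm) emissions were viewed by fluorescence microscopy. Depolarization was read as a rise in the green/red ratio against untreated control.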

T-24 [19] = assay: Induction of apoptosis in human T24 cells assessed as necrotic cells at 10 uM after 24 hrs by annexin-V-FITC/propidium iodide staining-based flow cytometry (reference value: 1.66%); assay type: functional
[20] = Cell cycle arrest in human T24 cells assessed as increase in p53 level after 24 hrs by Western blotting analysis; assay type: functional, cell-based; conditions: T-24; in short: as §3
[21] = Cell cycle arrest in human T24 cells assessed as accumulation at G1 phase at 20 uM after 48 hrs by Rnase A/propidium iodide staining-based flow cytometry (reference value: 34.43%); assay type: functional; conditions: T-24
A549 = assay: Cytotoxicity against human A549 cells after 2 days by MTT assay; assay type: functional, cell-based; conditions: A549, 48 h; in short: as §2
[22] = Cytotoxicity against human SPCA2 cells after 2 days by MTT assay; assay type: functional, cell-based; conditions: SPCA2, 48 h; in short: as §2
T-24 [23] = assay: Induction of apoptosis in human T24 cells assessed as condensed nuclei after 24 hrs by Hoechst 33258 staining-based fluorescence microscopic analysis relative to control; assay type: functional, cell-based
In short: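 T24 cells on cover slips treated at […] for 24 h; untreated cells as control. Fixed in 4% paraformaldehyde for 10 min, PBS washes, Hoechst 33258 for 5 min. Nuclei imaged by fluorescence microscopy, excitation 350 nm, emission 460 nm.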

COc1ccc2c(c1)/C(=N\O)C(c1c[nH]c3ccc(OC)cc13)=N2
Activity (T-24 [1]): inactive | Activity (T-24 [2]): Dose-dependent effect | Activity [3]: 28.4% | Activity (T-24 [4]): Dose-dependent effect | Activity (T-24 [5]): 7.06% | Activity [6]: 51.9% | Activity (T-24 [7]): Dose-dependent effect | pIC50 (HepG2): 5.00 | Activity (T-24 [8]): 11.9% | Activity (T-24 [9]): Active | Activity (T-24 [10]): 32.7% | Activity [11]: Dose-dependent effect | Activity (T-24 [12]): Active | Activity [13]: 3.11% | Activity (T-24 [14]): Active | Activity (T-24 [15]): 6.03% | pIC50 [16]: 5.37 | Activity [17]: Dose-dependent effect | Activity (T-24 [18]): Active | Activity (T-24 [19]): 1.22% | Activity [20]: Dose-dependent effect | Activity [21]: 66.9% | pIC50 (A549): 5.22 | pIC50 [22]: 5.11 | Activity (T-24 [23]): Dose-dependent effect
